Experimental data from ChEMBL document CHEMBL1153001 (Eur J Med Chem, 2009).

Experiments:
[1] = Cytotoxicity against human HEL cells assessed as microscopically detectable morphological alterations after 3 days; format: cell-based
Summary of the method: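 HEL cell cultures exposed to varying compound concentrations. Cells examined microscopically for changes in morphology. MCC = lowest concentration producing a detectable alteration of cell morphology.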

[2] = tested on: Human betaherpesvirus 5; assay: Antiviral activity against human cytomegalovirus Davis infected in human HEL cells assessed as inhibition of virus-induced cytopathicity after 7 days post infection; format: functional, organism-based; settings: Human betaherpesvirus 5, Davis, 168 h
Summary of the method: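 Confluent HEL cell cultures in microtiter plates inoculated with 100 PFU CMV. After 2 h adsorption, residual virus removed and cells incubated with varying compound concentrations. Read once cytopathicity was complete in virus controls, usually 7 days post-infection. EC50 = concentration giving 50% reduction in plaque formation/cytopathicity.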

[3] = tested on: Human alphaherpesvirus 3; assay: Antiviral activity against Varicella zoster virus YS infected in human HEL cells assessed as inhibition of virus induced cytopathicity after 5 days; format: functional, organism-based; settings: Human alphaherpesvirus 3, YS, 120 h
Summary of the method: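 Confluent HEL cell cultures infected with 20 PFU/well VZV; after 2 h adsorption, residual virus removed and serial compound dilutions added. Incubated 5 days at 37 °C, 5% CO2, then fixed and stained. Plaques counted against untreated control. EC50 = concentration cutting plaque formation by 50%.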

[4] = tested on: Human alphaherpesvirus 3; assay: Antiviral activity against Varicella zoster virus OKA infected in human HEL cells assessed as inhibition of virus-induced cytopathicity after 5 days; format: functional, organism-based; settings: Human alphaherpesvirus 3, OKA, 120 h
Summary of the method: (§1)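 Confluent HEL cell cultures infected with 20 PFU/well VZV; after 2 h adsorption, residual virus removed and serial compound dilutions added. Incubated 5 days at 37 °C, 5% CO2, then fixed and stained. Plaques counted against untreated control.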

[5] = tested on: Human alphaherpesvirus 3; assay: Antiviral activity against thymidine kinase deficient Varicella zoster virus 07/1 infected in human HEL cells assessed as inhibition of virus-induced cytopathicity after 5 days; format: functional, organism-based; settings: Human alphaherpesvirus 3, 07/1, HEL, 120 h; summary of the method: as §1
[6] = Cytotoxicity against human HEL cells assessed as reduction in cell growth after 3 days; format: cell-based
Summary of the method: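 HEL cell suspensions seeded into wells holding varying compound concentrations. Grown 3 days at 37 °C in humidified CO2 incubator. Viable cells counted with a Coulter Counter. CC50 = concentration lowering viable cell number by 50%.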

[7] = tested on: Human betaherpesvirus 5; assay: Antiviral activity against human cytomegalovirus AD169 infected in human HEL cells assessed as inhibition of virus-induced cytopathicity after 7 days post infection; format: functional, organism-based; settings: Human betaherpesvirus 5, AD169, HEL, 168 h
Summary of the method: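 Confluent HEL cell cultures in microtiter plates inoculated with 100 PFU CMV. After 2 h adsorption, residual virus removed and cells incubated with varying compound concentrations. Read once cytopathicity was complete in virus controls, usually 7 days post-infection.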

[8] = tested on: Human alphaherpesvirus 3; assay: Ratio of compound EC50 to RA-5021 EC50 for Varicella zoster virus YS infected in human HEL cells assessed as inhibition of virus induced cytopathicity after 5 days; format: functional
[9] = tested on: Human alphaherpesvirus 3; assay: Ratio of compound EC50 to RA-5021 EC50 for Varicella zoster virus OKA infected in human HEL cells assessed as inhibition of virus induced cytopathicity after 5 days; format: functional
[10] = tested on: Human alphaherpesvirus 3; assay: Ratio of compound EC50 to Acyclovir EC50 for Varicella zoster virus OKA infected in human HEL cells assessed as inhibition of virus induced cytopathicity after 5 days; format: functional
[11] = tested on: Human alphaherpesvirus 3; assay: Ratio of compound EC50 to Acyclovir EC50 for Varicella zoster virus YS infected in human HEL cells assessed as inhibition of virus induced cytopathicity after 5 days; format: functional

| SMILES | MCC at 72 h [1] [µM] | EC50 [2] [µM] | EC50 [3] [µM] | EC50 [4] [µM] | EC50 [5] [µM] | CC50 at 72 h [6] [µM] | EC50 [7] [µM] | Ratio EC50 [8] | Ratio EC50 [9] | Ratio EC50 [10] | Ratio EC50 [11] |
| --- | --- | --- | --- | --- | --- | --- | --- | --- | --- | --- | --- |
| O=c1c2ncn(COCCO)c2nc2[nH]c(-c3cccs3)cn12 | > 100 | 100 | 7.9 | 5.8 | > 100 | > 100 | > 100 | – | – | – | – |
| O=c1c2ncn(CC3(CO)CC3CO)c2nc2[nH]c(-c3ccccc3)cn12 (centres undefined) | – | – | – | – | – | – | – | 2 | 3 | – | – |
| Nc1nc(O)c2ncn(CC3(CO)CC3CO)c2n1 (centres undefined) | > 100 | 44.7 | 0.3 | 0.13 | 25.8 | > 100 | 100 | – | – | 14 | 7 |
| O=c1c2ncn(CC3(CO)CC3CO)c2nc2[nH]c(-c3ccc(Br)s3)cn12 (centres undefined) | > 100 | 76.5 | 0.87 | 0.93 | > 100 | > 100 | > 100 | 2.9 | 7 | – | – |
| O=c1c2ncn(CC3(CO)CC3CO)c2nc2[nH]c(-c3ccco3)cn12 (cis isomer) | > 100 | > 100 | 0.64 | 0.42 | > 100 | > 100 | > 100 | 2.1 | 3.2 | – | – |
| O=c1[nH]c(=O)n([C@H]2C[C@H](O)[C@@H](CO)O2)cc1/C=C/Br [BRIVUDINE] | > 1200 | – | 0.026 | – | 157 | 432 | – | – | – | – | – |
| Nc1nc2c(ncn2COC(CO)CO)c(=O)[nH]1 [GANCICLOVIR] | > 1580 | – | 1.1 | 0.59 | 2.5 | 221 | 12.6 | – | – | – | – |
| O=c1c2ncn(COCCO)c2nc2[nH]c(-c3ccc(Br)s3)cn12 | > 100 | 100 | 10 | 8.7 | > 100 | > 100 | > 100 | – | – | – | – |
| O=c1c2ncn(COCCO)c2nc2[nH]c(-c3ccco3)cn12 | > 100 | > 100 | – | 16.4 | > 100 | > 100 | > 100 | – | – | – | – |
| Nc1nc2c(ncn2COCCO)c(=O)[nH]1 [ACYCLOVIR] | – | 45 | 2 | – | – | 782 | – | – | – | – | – |
| O=c1c2ncn(CC3(CO)CC3CO)c2nc2[nH]c(-c3cccs3)cn12 (centres undefined) | > 100 | 50.2 | 0.38 | 0.32 | 71.5 | > 100 | > 100 | 1.3 | 2.5 | – | – |
| Nc1ccn(C[C@@H](CO)OCP(=O)(O)O)c(=O)n1 [CIDOFOVIR] | ≥ 254 | – | – | – | – | 54 | 1.6 | – | – | – | – |
